Results as given in ChEMBL document CHEMBL4184263, “Synthetic analogues of the montanine-type alkaloids with activity against apoptosis-resistant cancer cells” (2018).
The source made the active and inactive calls. The rule behind the calls is not given here.

Experiments:
[1] = system: U373 MG; assay: Growth inhibition of apoptosis resistant human U373 cells assessed as reduction in cell viability incubated for 72 hrs by MTT assay; format: functional, U-373MG ATCC
In short: (§1)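 Cells were grown at 37 °C, 95% humidity and 5% CO₂, trypsinized and seeded. After 24 h they were treated for 72 h with compound from 10 nM to 100 μM, prepared from a 10 mM DMSO stock, or left untreated. Viability was read as MTT reduction to formazan, with untreated control optical density set as 100%. The 50% growth-reducing concentration was derived as the mean of experiments run in sextuplicate.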

[2] = system: B16-F10; assay: Growth inhibition of apoptosis sensitive mouse B16F10 cells assessed as reduction in cell viability incubated for 72 hrs by MTT assay; format: functional; details: B16-F10, 72 h; in short: as §1
[3] = system: SK-MEL-28; assay: Growth inhibition of apoptosis resistant human SK-MEL-28 cells assessed as reduction in cell viability incubated for 72 hrs by MTT assay; format: functional; details: SK-MEL-28, 72 h; in short: as §1
[4] = system: A549; assay: Growth inhibition of apoptosis resistant human A549 cells assessed as reduction in cell viability incubated for 72 hrs by MTT assay; format: functional; details: A549, 72 h; in short: as §1
[5] = system: Hs 683; assay: Growth inhibition of apoptosis sensitive human Hs683 cells assessed as reduction in cell viability incubated for 72 hrs by MTT assay; format: functional; details: Hs 683, 72 h; in short: as §1
[6] = system: MCF7; assay: Growth inhibition of apoptosis sensitive human MCF7 cells assessed as reduction in cell viability incubated for 72 hrs by MTT assay; format: functional; details: MCF7, 72 h; in short: as §1
[7] = Antiproliferative activity against human GSC22 cells assessed as inhibition of cell proliferation at 10 uM incubated for 72 hrs by bromodeoxyuridine incorporation based immunoassay; format: functional
In short: (§2)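 Patient-derived glioblastoma stem-like GSC22 cells were seeded at 1×10^3 cells/well and cultured for 24 h. They were then exposed for 72 h to compound at 1 μM to 30 μM, with DMSO as vehicle control. BrdU was added for the final 4 h. Incorporation was detected with a peroxidase-conjugated anti-BrdU antibody and substrate reaction read at 450/550 nm. Data are mean ± SEM, n=3, compared with vehicle.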

[8] = organism: Homo sapiens; assay: Antiproliferative activity against human GSC22 cells assessed as inhibition of cell proliferation at 1 uM incubated for 72 hrs by bromodeoxyuridine incorporation based immunoassay; format: functional; in short: as §2

Compound	GI50 [2]	GI50 [3]	GI50 [4]	GI50 [6]	GI50 [1]	GI50 [5]	inhibition at 10 µM [7]	inhibition [8]
CCO[C@H]1C=C2[C@H]3C[N@@](Cc4cc5c(cc43)OCO5)[C@H]2C[C@@H]1OC	40 µM	> 100 µM	59 µM	82 µM	> 100 µM	> 100 µM		
CO[C@H]1C[C@H]2C(=C[C@@H]1NCc1ccccc1)[C@H]1C[N@@]2Cc2cc3c(cc21)OCO3	10 µM	65 µM	59 µM	44 µM	72 µM	67 µM		
CO[C@H]1C[C@H]2C(=C[C@@H]1c1ccc[nH]1)[C@H]1C[N@@]2Cc2cc3c(cc21)OCO3	11 µM	67 µM	86 µM	68 µM	> 100 µM	95 µM		
CO[C@H]1C[C@H]2C(=C[C@@H]1O)[C@H]1C[N@]2[C@@H](OS(C)(=O)=O)c2cc3c(cc21)OCO3	72 µM	> 100 µM	> 100 µM	> 100 µM	> 100 µM	> 100 µM		
CO[C@H]1C[C@H]2C(=C[C@@H]1Cl)[C@H]1C[N@@+]2([O-])Cc2cc3c(cc21)OCO3	> 100 µM	> 100 µM	> 100 µM	> 100 µM	> 100 µM	> 100 µM		
CO[C@H]1C[C@H]2C(=C[C@@H]1Cl)[C@H]1C[N@@]2Cc2c1cc1c(c2I)OCO1	> 100 µM	> 100 µM	> 100 µM	> 100 µM	> 100 µM	> 100 µM		
C#CCO[C@H]1C=C2[C@H]3C[N@@](Cc4cc5c(cc43)OCO5)[C@H]2C[C@@H]1OC	10 µM	28 µM	23 µM	28 µM	42 µM	24 µM		
CO[C@@H]1C=C[C@@]23c4cc5c(cc4CN(C[C@@H]2O)[C@H]3C1)OCO5 [(+)-HAEMANTHAMINE]							80 to 95%	Active
C#CC[N@@+]12Cc3cc4c(cc3[C@H](C1)C1=C[C@H](Cl)[C@@H](OC)C[C@@H]12)OCO4	> 100 µM	> 100 µM	> 100 µM	> 100 µM	> 100 µM	> 100 µM		
CO[C@H]1C[C@H]2C(=C[C@@H]1Cl)[C@H]1C[N@@]2Cc2c(I)c3c(c(I)c21)OCO3	39 µM	> 100 µM	78 µM	78 µM	> 100 µM	71 µM		

The next lines start with results.

GI50 [2]	GI50 [3]	GI50 [4]	GI50 [6]	Compound	GI50 [1]	GI50 [5]	inhibition at 10 µM [7]	inhibition [8]
7 µM	18 µM	9 µM	19 µM	CO[C@H]1C[C@H]2C(=C[C@H]1Br)[C@H]1C[N@@]2Cc2cc3c(cc21)OCO3	25 µM	5 µM		
4 µM	9 µM	18 µM	23 µM	CO[C@H]1C[C@H]2C(=C[C@@H]1c1c[nH]c3ccccc13)[C@H]1C[N@@]2Cc2cc3c(cc21)OCO3	9 µM	24 µM	80 to 95%	Active
7 µM	14 µM	10 µM	20 µM	C=CCO[C@H]1C=C2[C@H]3C[N@@](Cc4cc5c(cc43)OCO5)[C@H]2C[C@@H]1OC	20 µM	7 µM		
8 µM	8 µM	5 µM	13 µM	CO[C@H]1C[C@H]2C(=C[C@@H]1O)[C@H]1CN2Cc2cc3c(cc21)OCO3	31 µM	4 µM		
3 µM	4 µM	3 µM	4 µM	CO[C@H]1C=C2[C@H]3C[N@@](Cc4cc5c(cc43)OCO5)[C@H]2C[C@@H]1OC	5 µM	3 µM	80 to 95%	Active
7 µM	26 µM	6 µM	17 µM	CO[C@H]1C[C@H]2C(=C[C@@H]1Cl)[C@H]1C[N@@]2Cc2cc3c(cc21)OCO3	51 µM	6 µM		
